Source: ChEMBL document CHEMBL1287751, “Development of a sphingosine kinase 1 specific small-molecule inhibitor” (Bioorg Med Chem Lett, 2010)
pIC50, pKi: −log10 of the molar value. Calls of active or inactive are those of the source. The calls are words filed in the database; no cut-off is given here.

Experiments:
Sphingosine kinase 1 [1] = biological target: T1, Sphingosine kinase 1 (Homo sapiens, UniProt Q9NYA1); experiment: Inhibition of His6x-tagged recombinant sphingosine kinase 1 expressed in HEK293 cells at 10.7 uM; type: cell-based
T1 sequence (Q9NYA1 whole entry): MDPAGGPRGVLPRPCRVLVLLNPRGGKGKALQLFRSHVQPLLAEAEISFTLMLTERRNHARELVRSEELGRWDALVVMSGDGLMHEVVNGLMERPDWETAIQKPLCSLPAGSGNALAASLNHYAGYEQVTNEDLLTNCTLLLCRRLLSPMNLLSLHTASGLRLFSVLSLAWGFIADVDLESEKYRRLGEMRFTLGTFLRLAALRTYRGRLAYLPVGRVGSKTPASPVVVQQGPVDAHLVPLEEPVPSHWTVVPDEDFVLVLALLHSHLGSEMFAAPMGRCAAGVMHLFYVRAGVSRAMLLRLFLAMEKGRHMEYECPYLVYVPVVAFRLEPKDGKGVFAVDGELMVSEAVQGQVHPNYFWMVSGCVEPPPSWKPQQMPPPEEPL
How it was run: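 Affinity-purified His6X-tagged SphK1, recombinantly overexpressed in HEK293 cells. Substrate was 25 µM D-erythro-sphingosine in SKAAB buffer, without BSA conjugation or Triton X-100 micelles. Compounds screened at 10.7 µM, with DMSO controls at ≤5% of reaction volume. Reported as % inhibition, averages of two separate experiments.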

Sphingosine kinase 1 [2] = biological target: T1, Sphingosine kinase 1; experiment: Non-competitive inhibition of recombinant sphingosine kinase 1 using ATP as substrate by Lineweaver-Burke plot analysis
[3] = biological target: T2, Sphingosine kinase 2 (Homo sapiens) (UniProt Q9NRA0); experiment: Inhibition of sphingosine kinase 2 up to 25 uM
T2 sequence (whole entry): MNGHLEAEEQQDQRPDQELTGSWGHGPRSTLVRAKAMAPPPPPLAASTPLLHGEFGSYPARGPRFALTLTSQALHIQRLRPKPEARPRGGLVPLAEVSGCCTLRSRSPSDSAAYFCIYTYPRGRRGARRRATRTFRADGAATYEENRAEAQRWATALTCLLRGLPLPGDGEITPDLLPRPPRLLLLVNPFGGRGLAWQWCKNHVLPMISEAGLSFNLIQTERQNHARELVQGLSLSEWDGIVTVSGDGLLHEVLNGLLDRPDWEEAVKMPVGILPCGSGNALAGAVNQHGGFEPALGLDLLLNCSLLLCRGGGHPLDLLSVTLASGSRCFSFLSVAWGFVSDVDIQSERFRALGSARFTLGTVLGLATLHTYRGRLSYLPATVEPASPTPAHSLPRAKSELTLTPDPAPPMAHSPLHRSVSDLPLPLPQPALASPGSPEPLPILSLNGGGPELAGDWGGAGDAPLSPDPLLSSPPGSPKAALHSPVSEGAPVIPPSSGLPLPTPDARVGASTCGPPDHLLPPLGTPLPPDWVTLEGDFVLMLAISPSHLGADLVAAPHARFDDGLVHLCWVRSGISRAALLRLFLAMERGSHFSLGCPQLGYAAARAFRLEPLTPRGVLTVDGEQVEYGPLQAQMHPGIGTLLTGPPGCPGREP
How it was run: (§1)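 SphK2 activity assay in SKAAB buffer supplemented with 1 M KCl. Substrate was D-erythro-sphingosine delivered without BSA or Triton X-100. DMSO ≤5% of reaction volume.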

Sphingosine kinase 1 [4] = biological target: T1, Sphingosine kinase 1; experiment: Inhibition of sphingosine kinase 1 in human A549 cells assessed as reduction in sphingosine-1-phosphate cellular level at 1 uM after 48 hrs by thin layer chromatography relative to control; type: cell-based
How it was run: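 A549 cells treated with 1 µM compound for 48 h. SphK activity assays were run on whole-cell lysates, lipids were separated by thin layer chromatography, and S1P was compared with DMSO-treated controls.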

MCF7 [5] = experiment: Cytotoxicity against human MCF7 cells after 48 hrs by sulforhodamine B assay; type: functional, cell-based; settings: MCF7, 48 h
MCF7 [6] = experiment: Cytotoxicity against human tamoxifen-resistant MCF7 cells after 48 hrs by sulforhodamine B assay; type: functional, cell-based; settings: MCF7, 48 h
[7] = Cytotoxicity against human NCI/ADR cells after 48 hrs by sulforhodamine B assay; type: functional, cell-based; settings: NCI/ADR-RES
NCI-H460 = experiment: Cytotoxicity against human H460 cells after 48 hrs by sulforhodamine B assay; type: functional, cell-based; settings: NCI-H460, 48 h
NCI-H226 = experiment: Cytotoxicity against human NCI-H226 cells after 48 hrs by sulforhodamine B assay; type: functional, cell-based; settings: NCI-H226, 48 h
U-251 = experiment: Cytotoxicity against human U251 cells after 48 hrs by sulforhodamine B assay; type: functional, cell-based; settings: U-251, 48 h
[8] = Cytotoxicity against human U87MG cells after 48 hrs by sulforhodamine B assay; type: functional, cell-based, U-87MG ATCC; settings: U-87 MG
PANC-1 = experiment: Cytotoxicity against human PANC1 cells after 48 hrs by sulforhodamine B assay; type: functional, cell-based; settings: PANC-1, 48 h
MIA PaCa-2 = experiment: Cytotoxicity against human MIAPaCa2 cells after 48 hrs by sulforhodamine B assay; type: functional, cell-based; settings: MIA PaCa-2, 48 h
BXPC-3 = experiment: Cytotoxicity against human BxPC3 cells after 48 hrs by sulforhodamine B assay; type: functional, cell-based; settings: BXPC-3, 48 h
[9] = Cytotoxicity against human KG1a cells after 48 hrs by sulforhodamine B assay; type: functional, cell-based; settings: KG-1a
[10] = Cytotoxicity against human Kusami-3 cells after 48 hrs by sulforhodamine B assay; type: functional, cell-based; settings: Kusami-3, 48 h
HL-60 [11] = experiment: Cytotoxicity against human HL60 cells after 48 hrs by sulforhodamine B assay; type: functional, cell-based; settings: HL-60, 48 h
HL-60 [12] = experiment: Cytotoxicity against VCR-resistance human HL60 cells after 48 hrs by sulforhodamine B assay; type: functional, cell-based; settings: HL-60, 48 h
SH-SY5Y = experiment: Cytotoxicity against human SH-SY5Y cells after 48 hrs by sulforhodamine B assay; type: functional, cell-based
Sphingosine kinase 1 [13] = biological target: T1, Sphingosine kinase 1; experiment: Competitive inhibition of recombinant sphingosine kinase 1 using D-erythro-sphingosine as substrate by Lineweaver-Burke plot analysis
How it was run: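 Recombinant His6X-tagged SphK1, affinity purified from HEK293 overexpression, assayed with varying D-erythro-sphingosine concentrations, with inhibitor absent or at 10 and 17 µM. Sph delivered in SKAAB buffer without BSA conjugation or Triton X-100 micelles. DMSO ≤5% of reaction. Ki and mechanism from linear regression.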

A549 = experiment: Ratio of compound cytotoxicity at 1 uM to SKI-I cytotoxicity for human A549 cells
[14] = biological target: T2, Sphingosine kinase 2 (Homo sapiens); experiment: Inhibition of sphingosine kinase 2; how it was run: as §1

SMILES: COc1ccc(-c2cc(C(=O)N/N=C/c3ccc(O)cc3)[nH]n2)cc1
- inhibition (Sphingosine kinase 1 [1]): 14.3%

SMILES: Cc1ccc(-c2cc(C(=O)N/N=C/c3ccccc3O)[nH]n2)cc1
- inhibition (Sphingosine kinase 1 [1]): 9.8%

SMILES: COc1ccc(-c2cc(C(=O)N/N=C(\C)c3ccc(Cl)cc3)[nH]n2)cc1
- inhibition (Sphingosine kinase 1 [1]): 46.8%

SMILES: O=C(N/N=C/c1cccc(O)c1)c1cc(-c2ccc3ccccc3c2)n[nH]1
- inhibition (Sphingosine kinase 1 [1]): 25.1%

SMILES: COc1ccc(-c2cc(C(=O)N/N=C/c3cc(O)cc(O)c3)[nH]n2)cc1
- inhibition (Sphingosine kinase 1 [1]): 12.5%

SMILES: COc1ccc(-c2cc(C(=O)N/N=C(\C)c3ccc(OC)c(OC)c3)[nH]n2)cc1
- inhibition (Sphingosine kinase 1 [2]): Active
- inhibition [3]: inactive
- inhibition (Sphingosine kinase 1 [4]): Active
- pIC50 (MCF7 [5]): 5.89
- pIC50 (MCF7 [6]): 5.74
- pIC50 [7]: 5.82
- pIC50 (NCI-H460): 6.52
- pIC50 (NCI-H226): 6.52
- pIC50 (U-251): 6.30
- pIC50 [8]: 6.22
- pIC50 (PANC-1): 7.00
- pIC50 (MIA PaCa-2): 7.00
- pIC50 (BXPC-3): 6.70
- pIC50 [9]: 6.30
- pIC50 [10]: 6.70
- pIC50 (HL-60 [11]): 6.70
- pIC50 (HL-60 [12]): 6.70
- pIC50 (SH-SY5Y): 6.52
- pKi (Sphingosine kinase 1 [13]): 5.88
- inhibition (Sphingosine kinase 1 [1]): 59.6%
- cytotoxicity ratio (A549): 1.37

SMILES: CCN(CC)c1ccc(/C=N/NC(=O)c2cc(-c3ccc(OC)cc3)n[nH]2)cc1
- inhibition (Sphingosine kinase 1 [1]): 38%

SMILES: COc1ccc(-c2cc(C(=O)N/N=C/c3ccc(F)cc3)[nH]n2)cc1
- inhibition (Sphingosine kinase 1 [1]): 27.4%

SMILES: COc1ccc(-c2cc(C(=O)N/N=C/c3ccc(O)cc3O)[nH]n2)cc1
- inhibition (Sphingosine kinase 1 [1]): 30.8%

SMILES: O=C(N/N=C/c1ccc(O)cc1)c1cc(-c2ccc3ccccc3c2)n[nH]1
- inhibition (Sphingosine kinase 1 [1]): 28%

SMILES: COc1ccc(/C(C)=N/NC(=O)c2cc(-c3ccc(C)cc3)n[nH]2)cc1OC
- inhibition (Sphingosine kinase 1 [1]): 21.8%

SMILES: COc1ccc(-c2cc(C(=O)N/N=C/c3ccc(OC)c(OC)c3)[nH]n2)cc1
- inhibition (Sphingosine kinase 1 [1]): 44.5%

SMILES: COc1ccc(-c2cc(C(=O)N/N=C/c3ccc(C(C)C)cc3)[nH]n2)cc1
- inhibition (Sphingosine kinase 1 [1]): 15.3%

SMILES: O=C(N/N=C/c1ccccc1O)c1cc(-c2ccccc2)n[nH]1
- inhibition (Sphingosine kinase 1 [1]): 11.9%

SMILES: O=C(N/N=C/c1ccc(O)cc1O)c1cc(-c2ccc3ccccc3c2)n[nH]1
- inhibition (Sphingosine kinase 1 [1]): 39.5%

SMILES: O=C(N/N=C/c1ccccc1O)c1cc(-c2ccc3ccccc3c2)n[nH]1
- inhibition (Sphingosine kinase 1 [1]): 59.3%

SMILES: COc1ccc(-c2cc(C(=O)N/N=C/c3cccc(O)c3)[nH]n2)cc1
- inhibition (Sphingosine kinase 1 [1]): 15.5%

SMILES: O=C(N/N=C/c1c(O)ccc2ccccc12)c1cc(-c2ccc3ccccc3c2)n[nH]1
- inhibition [14]: Dose-dependent effect
- inhibition (Sphingosine kinase 1 [4]): Active
- pKi (Sphingosine kinase 1 [13]): 5.97

SMILES: COc1ccc(-c2cc(C(=O)N/N=C/c3ccc4ccccc4c3)[nH]n2)cc1
- inhibition (Sphingosine kinase 1 [1]): 52.5%

SMILES: COc1ccc(-c2cc(C(=O)N/N=C/c3ccccc3O)[nH]n2)cc1
- inhibition (Sphingosine kinase 1 [1]): 33.5%
